# Measurements reported in ChEMBL document CHEMBL1649199 (Antimicrob Agents Chemother, 2009).
# Assays:
# Plasmodium falciparum [1] = assay: Antimicrobial activity against Plasmodium falciparum IMT 6311 harboring Pfcrt, Pfmdr1, Pfmrp, and Pfnhe-1 polymorphisms assessed as growth inhibition after 48 hrs by scintillation counting; assay type: functional, organism-based; settings: IMT 6311, 48 h
# Outline: (§1)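 Sorbitol-synchronized (twice) culture-adapted strains were grown in type A+ human blood in RPMI 1640 with 10% human serum, 25 mM HEPES and 25 mM NaHCO3, at 37°C under 10% O2/5% CO2/85% N2. Rings (>95%) at 0.5% parasitemia and 1.5% hematocrit were exposed to drug, methanol then water, final 0.125–400 nM or 5.3–3,387 nM, with 1 μCi [3H]hypoxanthine for 48 h. IC50 from nonlinear regression versus drug-free controls.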
# Plasmodium falciparum [2] = assay: Antimicrobial activity against Plasmodium falciparum IMT 10354 harboring Pfcrt, Pfmdr1, Pfmrp, and Pfnhe-1 polymorphisms assessed as growth inhibition after 48 hrs by scintillation counting; assay type: functional, organism-based; settings: IMT 10354, 48 h; outline: as §1
# Plasmodium falciparum [3] = assay: Antimicrobial activity against Plasmodium falciparum FCM29 harboring Pfcrt, Pfmdr1, Pfmrp, and Pfnhe-1 polymorphisms assessed as growth inhibition after 48 hrs by scintillation counting; assay type: functional, organism-based; settings: FCM29, 48 h
# Outline: (§2)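 Culture-adapted strains in RPMI 1640 with 10% human serum, 25 mM HEPES, 25 mM NaHCO3, type A+ blood, 10% O2/5% CO2/85% N2, 37°C; sorbitol-synchronized twice. Rings >95%, 0.5% parasitemia, 1.5% hematocrit; drug (methanol then water) final 0.125–400 nM or 5.3–3,387 nM. [3H]hypoxanthine 1 μCi/well at time zero, 48 h; freeze-thaw, harvest, scintillation; IC50 versus drug-free control by nonlinear regression of log dose-response.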
# Plasmodium falciparum [4] = assay: Antimicrobial activity against Plasmodium falciparum IMT L1 harboring Pfcrt, Pfmdr1, Pfmrp, and Pfnhe-1 polymorphisms assessed as growth inhibition after 48 hrs by scintillation counting; assay type: functional, organism-based; settings: IMT L1, 48 h; outline: as §2
# Plasmodium falciparum [5] = assay: Antimicrobial activity against Plasmodium falciparum IMT 16332 harboring Pfcrt, Pfmdr1, Pfmrp, and Pfnhe-1 polymorphisms assessed as growth inhibition after 48 hrs by scintillation counting; assay type: functional, organism-based; settings: IMT 16332, 48 h; outline: as §1
# Plasmodium falciparum [6] = assay: Antimicrobial activity against Plasmodium falciparum IMT 10500 harboring Pfcrt, Pfmdr1, Pfmrp, and Pfnhe-1 polymorphisms assessed as growth inhibition after 48 hrs by scintillation counting; assay type: functional, organism-based; settings: IMT 10500, 48 h; outline: as §1
# Plasmodium falciparum [7] = assay: Antimicrobial activity against Plasmodium falciparum IMT 8425 harboring Pfcrt, Pfmdr1, Pfmrp, and Pfnhe-1 polymorphisms assessed as growth inhibition after 48 hrs by scintillation counting; assay type: functional, organism-based; settings: IMT 8425, 48 h; outline: as §1
# Plasmodium falciparum [8] = assay: Antimicrobial activity against Plasmodium falciparum IMT 16116 harboring Pfcrt, Pfmdr1, Pfmrp, and Pfnhe-1 polymorphisms assessed as growth inhibition after 48 hrs by scintillation counting; assay type: functional, organism-based; settings: IMT 16116, 48 h; outline: as §1
# Plasmodium falciparum [9] = assay: Antimicrobial activity against Plasmodium falciparum IMT 9996 harboring Pfcrt, Pfmdr1, Pfmrp, and Pfnhe-1 polymorphisms assessed as growth inhibition after 48 hrs by scintillation counting; assay type: functional, organism-based; settings: IMT 9996, 48 h; outline: as §1
# Plasmodium falciparum [10] = assay: Antimicrobial activity against Plasmodium falciparum IMT K4 harboring Pfcrt, Pfmdr1, Pfmrp, and Pfnhe-1 polymorphisms assessed as growth inhibition after 48 hrs by scintillation counting; assay type: functional, organism-based; settings: IMT K4, 48 h; outline: as §1
# Plasmodium falciparum [11] = assay: Antimicrobial activity against Plasmodium falciparum ms4760-6 assessed as growth inhibition after 48 hrs by scintillation counting; settings: ms4760-6, 48 h
# Plasmodium falciparum [12] = assay: Antimicrobial activity against Plasmodium falciparum IMT A4 harboring Pfcrt, Pfmdr1, Pfmrp, and Pfnhe-1 polymorphisms assessed as growth inhibition after 48 hrs by scintillation counting; assay type: functional, organism-based; settings: IMT A4, 48 h; outline: as §2
# Plasmodium falciparum [13] = assay: Antimicrobial activity against Plasmodium falciparum ms4760-7 assessed as growth inhibition after 48 hrs by scintillation counting; settings: ms4760-7, 48 h
# Plasmodium falciparum [14] = assay: Antimicrobial activity against Plasmodium falciparum IMT K14 harboring Pfcrt, Pfmdr1, Pfmrp, and Pfnhe-1 polymorphisms assessed as growth inhibition after 48 hrs by scintillation counting; assay type: functional, organism-based; settings: IMT K14, 48 h; outline: as §1
# Plasmodium falciparum [15] = assay: Antimicrobial activity against Plasmodium falciparum IMT K2 harboring Pfcrt, Pfmdr1, Pfmrp, and Pfnhe-1 polymorphisms assessed as growth inhibition after 48 hrs by scintillation counting; assay type: functional, organism-based; settings: IMT K2, 48 h; outline: as §2
# Plasmodium falciparum [16] = assay: Antimicrobial activity against Plasmodium falciparum PA harboring Pfcrt, Pfmdr1, Pfmrp, and Pfnhe-1 polymorphisms assessed as growth inhibition after 48 hrs by scintillation counting; assay type: functional, organism-based; outline: as §2
# Plasmodium falciparum [17] = assay: Antimicrobial activity against Plasmodium falciparum IMT 9881 harboring Pfcrt, Pfmdr1, Pfmrp, and Pfnhe-1 polymorphisms assessed as growth inhibition after 48 hrs by scintillation counting; assay type: functional, organism-based; settings: IMT 9881, 48 h; outline: as §1
# Plasmodium falciparum [18] = assay: Antimicrobial activity against Plasmodium falciparum IMT 10336 harboring Pfcrt, Pfmdr1, Pfmrp, and Pfnhe-1 polymorphisms assessed as growth inhibition after 48 hrs by scintillation counting; assay type: functional, organism-based; settings: IMT 10336, 48 h; outline: as §1
# Plasmodium falciparum [19] = assay: Antimicrobial activity against Plasmodium falciparum W2 harboring Pfcrt, Pfmdr1, Pfmrp, and Pfnhe-1 polymorphisms assessed as growth inhibition after 48 hrs by scintillation counting; assay type: functional, organism-based; settings: W2, 48 h; outline: as §1
# Plasmodium falciparum [20] = assay: Antimicrobial activity against Plasmodium falciparum D6 harboring Pfcrt, Pfmdr1, Pfmrp, and Pfnhe-1 polymorphisms assessed as growth inhibition after 48 hrs by scintillation counting; assay type: functional, organism-based; settings: D6, 48 h; outline: as §1
# Plasmodium falciparum [21] = assay: Antimicrobial activity against Plasmodium falciparum IMT 31 harboring Pfcrt, Pfmdr1, Pfmrp, and Pfnhe-1 polymorphisms assessed as growth inhibition after 48 hrs by scintillation counting; assay type: functional, organism-based; settings: IMT 31, 48 h; outline: as §1
# Plasmodium falciparum [22] = assay: Antimicrobial activity against Plasmodium falciparum IMT Vol harboring Pfcrt, Pfmdr1, Pfmrp, and Pfnhe-1 polymorphisms assessed as growth inhibition after 48 hrs by scintillation counting; assay type: functional, organism-based; outline: as §1
# Plasmodium falciparum [23] = assay: Antimicrobial activity against Plasmodium falciparum FCR3 harboring Pfcrt, Pfmdr1, Pfmrp, and Pfnhe-1 polymorphisms assessed as growth inhibition after 48 hrs by scintillation counting; assay type: functional, organism-based; settings: FCR3, 48 h; outline: as §1
# Plasmodium falciparum [24] = assay: Antimicrobial activity against Plasmodium falciparum 3D7 harboring Pfcrt, Pfmdr1, Pfmrp, and Pfnhe-1 polymorphisms assessed as growth inhibition after 48 hrs by scintillation counting; assay type: functional, organism-based; settings: 3D7, 48 h; outline: as §1
# Plasmodium falciparum [25] = assay: Antimicrobial activity against Plasmodium falciparum IMT Bres harboring Pfcrt, Pfmdr1, Pfmrp, and Pfnhe-1 polymorphisms assessed as growth inhibition after 48 hrs by scintillation counting; assay type: functional, organism-based; outline: as §1
smiles,measurement,setting,value
C=C[C@H]1CN2CC[C@H]1C[C@H]2[C@H](O)c1ccnc2ccc(OC)cc12 [QUININE],IC50,Plasmodium falciparum [1],0.453 µM
same,IC50,Plasmodium falciparum [2],0.058 µM
same,IC50,Plasmodium falciparum [3],0.58 µM
same,IC50,Plasmodium falciparum [4],0.575 µM
same,IC50,Plasmodium falciparum [5],0.083 µM
same,IC50,Plasmodium falciparum [6],0.21 µM
same,IC50,Plasmodium falciparum [7],0.148 µM
same,IC50,Plasmodium falciparum [8],0.204 µM
same,IC50,Plasmodium falciparum [9],1.04 µM
same,IC50,Plasmodium falciparum [10],1.03 µM
same,IC50,Plasmodium falciparum [11],0.582 µM
same,IC50,Plasmodium falciparum [12],0.605 µM
same,IC50,Plasmodium falciparum [13],0.764 µM
same,IC50,Plasmodium falciparum [14],1.31 µM
same,IC50,Plasmodium falciparum [15],0.599 µM
same,IC50,Plasmodium falciparum [16],0.625 µM
same,IC50,Plasmodium falciparum [17],0.057 µM
same,IC50,Plasmodium falciparum [18],0.271 µM
same,IC50,Plasmodium falciparum [19],0.686 µM
same,IC50,Plasmodium falciparum [20],0.062 µM
same,IC50,Plasmodium falciparum [21],0.371 µM
same,IC50,Plasmodium falciparum [22],0.421 µM
same,IC50,Plasmodium falciparum [23],0.334 µM
same,IC50,Plasmodium falciparum [24],0.128 µM
same,IC50,Plasmodium falciparum [25],0.5 µM
